These results are taken from ChEMBL document CHEMBL1828595, “A facile four-component sequential protocol in the expedient synthesis of novel 2-aryl-5-methyl-2,3-dihydro-1H-3-pyrazolones in water and their antitubercular evaluation” (2011).

Each structure is given as a SMILES string. In brackets after ≈: the same amount, converted by molar mass.

For one assay, the system named is Mycobacterium tuberculosis. Briefly: Antitubercular activity against Mycobacterium tuberculosis H37Rv by agar dilution method. It is filed as functional. In a few lines:
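M. tuberculosis H37Rv on Middlebrook 7H11 agar with OADC, agar dilution per NCCLS-type MIC method, pH 7.4. MIC taken as the lowest concentration inhibiting 99% of bacterial growth, determined in duplicate.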
Molecule `Cc1[nH]n(-c2ccc(F)cc2)c(=O)c1C(c1ccc(Cl)cc1Cl)c1c(O)ccc2ccccc12` (stereo not given) showed an MIC of 1.6 µM (≈ 0.789 µg/mL). The same measure, in the same setting: in the case of `Cc1[nH]n(-c2ccc(F)cc2)c(=O)c1C(c1ccc(Cl)cc1)c1c(O)ccc2ccccc12` (stereo not given) it was 3.4 µM (≈ 1.56 µg/mL).

In turn, `Cc1[nH]n(-c2ccc(F)cc2)c(=O)c1C(c1cccc([N+](=O)[O-])c1)c1c(O)ccc2ccccc12` (stereo not given) had an MIC of 6.7 µM (≈ 3.15 µg/mL). On the same count and under the same terms, in the case of `Cc1[nH]n(-c2ccc(F)cc2)c(=O)c1C(c1ccc(F)cc1)c1c(O)ccc2ccccc12` (stereo not given) it was 7.1 µM (≈ 3.14 µg/mL). The same measure, in the same setting: for `Cc1[nH]n(-c2ccccc2)c(=O)c1C(c1ccc(C(C)C)cc1)c1c(O)ccc2ccccc12` (stereo not given) the value was 14 µM (≈ 6.28 µg/mL); for `NNC(=O)c1ccncc1` [ISONIAZID], 0.4 µM (≈ 0.0549 µg/mL). Still for that read-out and setting: for `Cc1ccc(C(c2c(C)[nH]n(-c3ccc(F)cc3)c2=O)c2c(O)ccc3ccccc23)cc1` (stereo not given) the value was 14.2 µM (≈ 6.23 µg/mL); for `CC[C@@H](CO)NCCN[C@@H](CC)CO` [ETHAMBUTOL], 7.6 µM (≈ 1.55 µg/mL). As to `Cc1[nH]n(-c2ccccc2)c(=O)c1C(c1ccccc1[N+](=O)[O-])c1c(O)ccc2ccccc12` (stereo not given), the MIC was found to be 13.8 µM (≈ 6.23 µg/mL). As for `Cc1[nH]n(-c2ccc(F)cc2)c(=O)c1C(c1ccccc1)c1c(O)ccc2ccccc12` (stereo not given), the MIC came out at 14.7 µM (≈ 6.24 µg/mL). Turning to `Cc1[nH]n(-c2ccccc2)c(=O)c1C(c1ccc(Cl)cc1)c1c(O)ccc2ccccc12` (stereo not given), the lowest concentration to inhibit growth (MIC) was 14.1 µM (≈ 6.22 µg/mL). On to `Cc1[nH]n(-c2ccc(F)cc2)c(=O)c1C(c1ccc([N+](=O)[O-])cc1)c1c(O)ccc2ccccc12` (stereo not given), for which the lowest concentration to inhibit growth (MIC) was 3.3 µM (≈ 1.55 µg/mL). Same read-out and setting: for `Cc1[nH]n(-c2ccc(Cl)cc2)c(=O)c1C(c1ccc(Cl)cc1)c1c(O)ccc2ccccc12` (stereo not given) the value was 6.6 µM (≈ 3.14 µg/mL); for `Cc1[nH]n(-c2ccccc2)c(=O)c1C(c1ccc([N+](=O)[O-])cc1)c1c(O)ccc2ccccc12` (stereo not given), 6.9 µM (≈ 3.12 µg/mL). On the same count and under the same terms, for `Cc1[nH]n(-c2ccccc2)c(=O)c1C(c1ccccc1)c1c(O)ccc2ccccc12` (stereo not given) the value was 30.8 µM (≈ 12.5 µg/mL); for `COc1ccc(C(c2c(C)[nH]n(-c3ccccc3)c2=O)c2c(O)ccc3ccccc23)cc1` (stereo not given), 28.6 µM (≈ 12.5 µg/mL). Still for that read-out and setting: in the case of `Cc1ccc(C(c2c(C)[nH]n(-c3ccccc3)c2=O)c2c(O)ccc3ccccc23)cc1` (stereo not given) it was 29.7 µM (≈ 12.5 µg/mL); in that of `CO[C@H]1/C=C/O[C@@]2(C)Oc3c(C)c(O)c4c(O)c(c(/C=N/N5CCN(C)CC5)c(O)c4c3C2=O)NC(=O)/C(C)=C\C=C\[C@H](C)[C@H](O)[C@@H](C)[C@@H](O)[C@@H](C)[C@H](OC(C)=O)[C@@H]1C` [RIFAMPIN], 0.1 µM (≈ 0.0823 µg/mL).

In a further assay the test system is Mycobacterium tuberculosis. Kind of assay: Ratio of MIC for ciprofloxacin to compound for Mycobacterium tuberculosis H37Rv by agar dilution method. The assay is classed as functional. The procedure, abridged:
(§1)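 Ratio of reference-drug MIC to test-compound MIC. Both MICs were measured against M. tuberculosis H37Rv by agar dilution on OADC-supplemented Middlebrook 7H11 at pH 7.4, with 99% growth inhibition as endpoint, in duplicate.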
With `Cc1[nH]n(-c2ccc(F)cc2)c(=O)c1C(c1ccc(Cl)cc1Cl)c1c(O)ccc2ccccc12` (stereo not given), the Ratio came to 2.94.

The test system of another assay is Mycobacterium tuberculosis. Briefly: Ratio of MIC for ethambutol to compound for Mycobacterium tuberculosis H37Rv by agar dilution method. It is filed as functional. In a few lines:
as §1
Regarding `Cc1[nH]n(-c2ccc(F)cc2)c(=O)c1C(c1ccc(Cl)cc1Cl)c1c(O)ccc2ccccc12` (stereo not given), the Ratio is recorded as 4.75.
